Laboratory results as given in ChEMBL document CHEMBL4665824, “Characterization and Discovery of a Selective Small-Molecule Modulator of Mitochondrial Complex I Targeting a Unique Binding Site” (J Med Chem, 2020).
Active and inactive are the calls of the source. No cut-off for these calls is given here.

Key:
Mus musculus [1] = species: Mus musculus; assay: Binding affinity to purified C57BL/6 mouse cerebral cortex mitochondrial complex 1 assessed as labelling of 75 kDa sub unit at 10 uM in presence of ZCM-I-1 incubated for 45 mins under irradiation by SDS-PAGE analysis; details: Mitochondria
Outline: (§1)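 Preincubated with DMSO or competitor 45 min at 4 °C, then photoaffinity probe added for 30 min at 4 °C. Irradiated 365 nm, 10 min on ice, then run on SDS-PAGE. Read by in-gel fluorescence (488 nm excitation), or after streptavidin pull-down by silver stain. Three independent experiments.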

Mus musculus [2] = species: Mus musculus; assay: Binding affinity to purified C57BL/6 mouse cerebral cortex mitochondrial complex 1 assessed as labelling of 51 kDa sub unit at 10 uM in presence of ZCM-I-1 incubated for 45 mins under irradiation by SDS-PAGE analysis; details: Mitochondria; outline: as §1
Mus musculus [3] = species: Mus musculus; assay: Binding affinity to purified C57BL/6 mouse cerebral cortex mitochondrial complex 1 assessed as labelling of 24 kDa sub unit at 10 uM in presence of ZCM-I-1 incubated for 45 mins under irradiation by SDS-PAGE analysis; details: Mitochondria; outline: as §1
MC65 = assay: Inhibition of mitochondrial complex 1 in human MC65 cells assessed as protective potency concentration; type: cell-based
Mus musculus [4] = species: Mus musculus; assay: Binding affinity to purified C57BL/6 mouse cerebral cortex mitochondrial complex 1 assessed as labelling of 13 kDa sub unit at 10 uM in presence of ZCM-I-1 incubated for 45 mins under irradiation by SDS-PAGE analysis; details: Mitochondria; outline: as §1
Mus musculus [5] = species: Mus musculus; assay: Binding affinity to purified C57BL/6 mouse cerebral cortex mitochondrial complex 1 assessed as labelling of IF site ( 49 kDa) sub unit at 10 uM in presence of ZCM-I-1 incubated for 45 mins under irradiation by SDS-PAGE analysis; details: Mitochondria; outline: as §1
Mus musculus [6] = species: Mus musculus; assay: Binding affinity to purified C57BL/6 mouse cerebral cortex mitochondrial complex 1 assessed as labelling of 13 kDa sub unit at 10 uM in presence of NADH incubated for 45 mins under irradiation by SDS-PAGE analysis; details: Mitochondria; outline: as §1
Mus musculus [7] = species: Mus musculus; assay: Binding affinity to purified C57BL/6 mouse cerebral cortex mitochondrial complex 1 assessed as labelling of 13 kDa sub unit at 1 to 10 uM incubated for 45 mins under irradiation by SDS-PAGE analysis; details: Mitochondria, dose microM 1-10, time 45.0 min; outline: as §1
[8] = Drug localization in mitochondria human MC65 cells at 3 uM incubated for 3.5 hrs by immunocytochemistry; type: ADME; details: mc65, 3.5 h
Outline: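 MC65 cells plated 24 h on poly-D-lysine coverslips, given 3 μM probe for 3.5 h, then MitoTracker Red (300 nM) for 30 min. Fixed in 4% formaldehyde 15 min, DAPI-stained, mounted. Imaged by confocal microscopy (63x/1.40 oil) and analysed for colocalization coefficients.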

Mus musculus [9] = species: Mus musculus; assay: Binding affinity to purified C57BL/6 mouse cerebral cortex mitochondrial complex 1 assessed as labelling of 13 kDa sub unit at 10 uM in presence of FMN incubated for 45 mins under irradiation by SDS-PAGE analysis; details: Mitochondria; outline: as §1
Mus musculus [10] = species: Mus musculus; assay: Binding affinity to purified C57BL/6 mouse cerebral cortex mitochondrial complex 1 assessed as labelling of 51 kDa sub unit at 1 to 10 uM incubated for 45 mins under irradiation by SDS-PAGE analysis; details: Mitochondria, dose microM 1-10, time 45.0 min; outline: as §1
Mus musculus [11] = species: Mus musculus; assay: Binding affinity to purified C57BL/6 mouse cerebral cortex mitochondrial complex 1 assessed as labelling of 75 kDa sub unit at 10 uM in presence of IQ site inhibitor rotenone incubated for 45 mins under irradiation by SDS-PAGE analysis; details: Mitochondria; outline: as §1
Mus musculus [12] = species: Mus musculus; assay: Binding affinity to purified C57BL/6 mouse cerebral cortex mitochondrial complex 1 assessed as labelling of 75 kDa sub unit at 10 uM in presence of NADH incubated for 45 mins under irradiation by SDS-PAGE analysis; details: Mitochondria; outline: as §1
Mus musculus [13] = species: Mus musculus; assay: Binding affinity to purified C57BL/6 mouse cerebral cortex mitochondrial complex 1 assessed as labelling of 75 kDa sub unit at 10 uM in presence of FMN incubated for 45 mins under irradiation by SDS-PAGE analysis; details: Mitochondria; outline: as §1
Mus musculus [14] = species: Mus musculus; assay: Binding affinity to purified C57BL/6 mouse cerebral cortex mitochondrial complex 1 assessed as labelling of 75 kDa sub unit at 1 to 10 uM incubated for 45 mins under irradiation by SDS-PAGE analysis; details: Mitochondria, dose microM 1-10, time 45.0 min; outline: as §1
Mus musculus [15] = species: Mus musculus; assay: Binding affinity to purified C57BL/6 mouse cerebral cortex mitochondrial complex 1 assessed as labelling of IF site ( 49 kDa) sub unit at 1 to 10 uM incubated for 45 mins under irradiation by SDS-PAGE analysis; details: Mitochondria, dose microM 1-10, time 45.0 min; outline: as §1
Mus musculus [16] = species: Mus musculus; assay: Binding affinity to purified C57BL/6 mouse cerebral cortex mitochondrial complex 1 assessed as labelling of 24 kDa sub unit at 10 uM in presence of IQ site inhibitor rotenone incubated for 45 mins under irradiation by SDS-PAGE analysis; details: Mitochondria; outline: as §1
Mus musculus [17] = species: Mus musculus; assay: Binding affinity to purified C57BL/6 mouse cerebral cortex mitochondrial complex 1 assessed as labelling of 13 kDa sub unit at 10 uM in presence of IQ site inhibitor rotenone incubated for 45 mins under irradiation by SDS-PAGE analysis; details: Mitochondria; outline: as §1
Mus musculus [18] = species: Mus musculus; assay: Binding affinity to purified C57BL/6 mouse cerebral cortex mitochondrial complex 1 assessed as labelling of 51 kDa sub unit at 10 uM in presence of FMN incubated for 45 mins under irradiation by SDS-PAGE analysis; details: Mitochondria; outline: as §1
Mus musculus [19] = species: Mus musculus; assay: Binding affinity to purified C57BL/6 mouse cerebral cortex mitochondrial complex 1 assessed as labelling of 24 kDa sub unit at 10 uM in presence of NADH incubated for 45 mins under irradiation by SDS-PAGE analysis; details: Mitochondria; outline: as §1
Mus musculus [20] = species: Mus musculus; assay: Binding affinity to purified C57BL/6 mouse cerebral cortex mitochondrial complex 1 assessed as labelling of 24 kDa sub unit at 1 to 10 uM incubated for 45 mins under irradiation by SDS-PAGE analysis; details: Mitochondria, dose microM 1-10, time 45.0 min; outline: as §1
Mus musculus [21] = species: Mus musculus; assay: Binding affinity to purified C57BL/6 mouse cerebral cortex mitochondrial complex 1 assessed as labelling of 51 kDa sub unit at 10 uM in presence of NADH incubated for 45 mins under irradiation by SDS-PAGE analysis; details: Mitochondria; outline: as §1
[22] = Drug localization in mitochondria mouse cortical neuron at 25 uM incubated for 4 hrs by immunocytochemistry; type: ADME; details: cortical neurone
Outline: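 Mouse primary cortical neurons (E15.5 C57BL/6J cortex, DIV 10–12; cytarabine 1 μM from DIV 3–6) given 25 μM probe for 4 h, then Mitotracker Red CMXRos (25 nM) for 30 min. Washed by half-media exchanges with phenol-red-free medium. Imaged live by confocal microscopy, 63x/1.4 NA oil objective.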

Mus musculus [23] = species: Mus musculus; assay: Binding affinity to purified C57BL/6 mouse cerebral cortex mitochondrial complex 1 assessed as labelling of 49 kDa sub unit at 10 uM in presence of FMN incubated for 45 mins under irradiation by SDS-PAGE analysis; details: Mitochondria; outline: as §1
Mus musculus [24] = species: Mus musculus; assay: Inhibition of mitochondrial complex 1 in permeabilized mouse brain mitochondria assessed as reduction in ROS production at 1 uM incubated for 1 hr after TC removal by Amplex Red and horseradish peroxidase based assay
Mus musculus [25] = species: Mus musculus; assay: Binding affinity to purified C57BL/6 mouse cerebral cortex mitochondrial complex 1 assessed as labelling of 49 kDa sub unit at 10 uM in presence of NADH incubated for 45 mins under irradiation by SDS-PAGE analysis; details: Mitochondria; outline: as §1
Mus musculus [26] = species: Mus musculus; assay: Binding affinity to purified C57BL/6 mouse cerebral cortex mitochondrial complex 1 assessed as labelling of 24 kDa sub unit at 10 uM in presence of FMN incubated for 45 mins under irradiation by SDS-PAGE analysis; details: Mitochondria; outline: as §1
Mus musculus [27] = species: Mus musculus; assay: Binding affinity to purified C57BL/6 mouse cerebral cortex mitochondrial complex 1 assessed as labelling of 49 kDa sub unit at 10 uM in presence of IQ site inhibitor rotenone incubated for 45 mins under irradiation by SDS-PAGE analysis; details: Mitochondria; outline: as §1
Mus musculus [28] = species: Mus musculus; assay: Binding affinity to purified C57BL/6 mouse cerebral cortex mitochondrial complex 1 assessed as labelling of 51 kDa sub unit at 10 uM in presence of IQ site inhibitor rotenone incubated for 45 mins under irradiation by SDS-PAGE analysis; details: Mitochondria; outline: as §1

With `COc1ccc2[nH]cc(CCNC(=O)C(CCC3(CCc4cn(CCOCCOCCNC(=O)CCCCC5SCC6NC(=O)NC65)nn4)N=N3)C(=O)CCc3ccc(O)cc3)c2c1` (centres undefined) the Activity (Mus musculus [1]) was “inactive”, the Activity (Mus musculus [2]) was “inactive” and the Activity (Mus musculus [3]) was “inactive”. For the same compound, the INH (MC65) was > 3 nM, the Activity (Mus musculus [4]) was “inactive” and the Activity (Mus musculus [5]) was “inactive”.

With `COc1ccc2[nH]cc(CCNC(=O)C(CCC3(CCc4cn(CCCNc5ccc([N+](=O)[O-])c6nonc56)nn4)N=N3)C(=O)CCc3ccc(O)cc3)c2c1` (centres undefined) the Activity (Mus musculus [6]) was “inactive”, the Activity (Mus musculus [7]) was “Active” and the Drug uptake [8] was “Active”. The Activity (Mus musculus [9]) was “inactive”, the Activity (Mus musculus [10]) was “Active” and the Activity (Mus musculus [11]) was “Active”. The Activity (Mus musculus [12]) was “inactive”, the Activity (Mus musculus [13]) was “inactive” and the Activity (Mus musculus [14]) was “Active”. For the same compound, the Activity (Mus musculus [15]) was “Active”, the Activity (Mus musculus [2]) was “inactive” and the Activity (Mus musculus [16]) was “Active”. For the same compound, the Activity (Mus musculus [3]) was “inactive”, the Activity (Mus musculus [17]) was “Active” and the Activity (Mus musculus [18]) was “inactive”. For the same compound, the Activity (Mus musculus [19]) was “inactive”, the Activity (Mus musculus [20]) was “Active” and the Activity (Mus musculus [21]) was “inactive”. The Drug uptake [22] was “Active”, the Activity (Mus musculus [23]) was “inactive” and the inhibition (Mus musculus [24]) was “inactive”. The Activity (Mus musculus [25]) was “inactive”, the Activity (Mus musculus [26]) was “inactive” and the INH (MC65) was 96.8 nM. The Activity (Mus musculus [4]) was “inactive”, the Activity (Mus musculus [5]) was “inactive” and the Activity (Mus musculus [27]) was “Active”. The Activity (Mus musculus [28]) was “Active”.
